Activity calls are given as the source filed them. No cut-off for these calls is given here.
Assays:
[1] = target: T1, Acid-sensing ion channel 1 (Rattus norvegicus) (UniProt P55926); experiment: Inhibition of acid-induced ASIC1a protein expression in rat articular chondrocytes at 1.563 to 25 uM pretreated for 24 hrs followed by acid medium stimulation at pH 6 for 3 hrs by Western blot analysis; type: cell-based
T1 sequence (whole entry): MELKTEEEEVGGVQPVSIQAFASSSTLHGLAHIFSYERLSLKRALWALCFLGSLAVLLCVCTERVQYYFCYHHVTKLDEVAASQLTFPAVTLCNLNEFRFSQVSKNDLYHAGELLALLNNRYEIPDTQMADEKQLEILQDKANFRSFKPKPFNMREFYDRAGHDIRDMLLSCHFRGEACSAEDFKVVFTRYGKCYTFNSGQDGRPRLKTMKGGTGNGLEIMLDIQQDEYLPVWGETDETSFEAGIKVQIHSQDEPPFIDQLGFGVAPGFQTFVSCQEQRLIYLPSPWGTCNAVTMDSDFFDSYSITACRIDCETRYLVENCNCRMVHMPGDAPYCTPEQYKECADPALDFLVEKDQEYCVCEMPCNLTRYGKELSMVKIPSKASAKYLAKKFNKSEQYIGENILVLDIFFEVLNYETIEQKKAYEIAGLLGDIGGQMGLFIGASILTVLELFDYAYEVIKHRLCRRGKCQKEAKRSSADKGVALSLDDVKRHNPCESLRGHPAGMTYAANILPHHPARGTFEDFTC
Summary of the method: (§1)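 Primary rat articular chondrocytes in DMEM/10% FBS at 37 °C, 5% CO2 were pretreated with compound for 24 h, then stimulated with acidic medium (pH 6.0) for 3 h. Cells kept at pH 7.4 served as control. Cells were PBS-washed and lysed, and ASIC1a was measured by Western blot with β-actin as internal control. Mean ± SD of three independent experiments.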

[2] = Cytotoxicity against rat articular chondrocytes assessed as decrease in cell viability at 1.563 to 25 uM after 24 hrs by MTT assay
Summary of the method: (§2)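 Primary rat articular chondrocytes were seeded at 5 × 10^3 cells/well and incubated 24 h in DMEM with 10% FBS. They were then exposed to compound for 24 h. MTT (5 mg/mL stock) was added for 4 h at 37 °C, formazan was dissolved in DMSO, and OD was read at 492 nm against a cell-free blank. Run in triplicate, three independent experiments, means ± SE.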

[3] = target: T1, Acid-sensing ion channel 1 (Rattus norvegicus); experiment: (§3) Inhibition of ASIC1a in rat articular chondrocytes assessed as decrease in acid-induced intracellular calcium level at 25 uM pretreated with compound followed by acid medium stimulation in presence of voltage gated calcium channel inhibitor nimodipine after 24 hrs by Fluo-3AM dye based laser scanning confocal microscopy relative to control; type: cell-based
Summary of the method: (§4)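 Primary rat articular chondrocytes (1 × 10^5 cells) were grown 24 h, then loaded with 10 μM Fluo-3-AM plus 0.02% Pluronic F-127 for 30 min at 37 °C and washed. Nimodipine (5 μM) was present in the extracellular fluid. Cells were perfused with D-Hank's containing compound, then with Hank's solution at pH 6.0. Confocal fluorescence (ex 488, em 525 nm) was imaged up to 5 min. Result reported as % inhibition of Ca2+ fluorescence intensity.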

[4] = target: T2, Acid-sensing ion channel 1 (Rattus norvegicus, UniProt P55926); experiment: Inhibition of ASIC1 in Sprague-Dawley rat articular chondrocytes assessed as decrease in acid-induced intracellular calcium level by Fluo-3AM dye based laser scanning confocal microscopy; type: cell-based
T2 sequence (P55926 whole entry): T1 sequence (whole entry)
Summary of the method: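 Primary rat articular chondrocytes were seeded at 1 × 10^5 cells and used after 24 h. Cells were loaded with 10 µM Fluo-3-AM plus 0.02% Pluronic F-127 for 30 min at 37 °C, washed, and kept with 5 µM nimodipine in the extracellular fluid. They were perfused with D-Hank's, then compound, then pH 6.0 Hank's. Confocal readout at ex 488/em 525 nm over 5 min gave the fluorescence-intensity inhibition rate.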

[5] = Cytotoxicity against rat articular chondrocytes assessed as decrease in cell viability at 50 uM after 24 hrs by MTT assay; summary of the method: as §2
[6] = target: T1, Acid-sensing ion channel 1 (Rattus norvegicus); experiment: Inhibition of acid-induced ASIC1a protein expression in rat articular chondrocytes at 3.125 to 50 uM pretreated for 24 hrs followed by acid medium stimulation at pH 6 for 3 hrs by Western blot analysis; type: cell-based; summary of the method: as §1
[7] = target: T1, Acid-sensing ion channel 1 (Rattus norvegicus); experiment: as §3, with “50” for “25”; type: cell-based; summary of the method: as §4
[8] = target: T2, Acid-sensing ion channel 1; experiment: Inhibition of ASIC1a in rat dorsal root ganglion neurons assessed as reduction in peak current preincubated for 120 secs followed by acid medium stimulation at pH 5.5 for 3 secs by automated patch clamp electrophysiology assay
[9] = Cytotoxicity against rat articular chondrocytes assessed as decrease in cell viability at 3.125 to 25 uM after 24 hrs by MTT assay; summary of the method: as §2

With `N=C(NN)c1ccc2cc(/C=C/c3ccccc3)ccc2c1` the “inhibition of ASIC1a protein expression (active/not active)” value (“inhibition … (active/not active)” for short) [1] was “Active”, the Activity [2] was “Non-Toxic” and the inhibition [3] was 33.4%.
With `N=C(NN)c1ccc2cc(/C=C/c3cccc(Cl)c3)ccc2c1` the “inhibition … (active/not active)” value [1] was “Active”, the Activity [2] was “Non-Toxic” and the inhibition [3] was 59.5%.
Molecule `N=C(N)NC(=O)c1nc(Cl)c(N)nc1N` [AMILORIDE] has an IC50 [4] of 30.2 µM.
For `Cc1ccc(/C=C/c2ccc3cc(C(=N)NN)ccc3c2)cc1`, the Activity [5] was “Toxic”, the inhibition [6] was “Active” and the inhibition [7] was 63.2%.
For `N=C(NN)c1ccc2cc(/C=C/c3cccc(F)c3)ccc2c1`, the “inhibition … (active/not active)” value [1] was “Active” and the Activity [2] was “Non-Toxic”.
In the case of `CC(C)C1c2cc(C3CC3c3ccc4cc(C(=N)N)ccc4c3)ccc2CCN1C` (centres undefined), the IC50 [8] is reported as 2 µM.
In the case of `N=C(NN)c1ccc2cc(/C=C/c3ccc(F)cc3)ccc2c1`, the “inhibition … (active/not active)” value [1] is reported as “inactive” and the Activity [2] is reported as “Non-Toxic”.
In the case of `N=C(NN)c1ccc2cc(/C=C/c3ccccc3F)ccc2c1`, the “inhibition … (active/not active)” value [1] is reported as “Active”, the Activity [2] is reported as “Non-Toxic” and the inhibition [3] is reported as 52.1%.
With `COc1ccc(/C=C/c2ccc3cc(C(=N)NN)ccc3c2)cc1` the inhibition [6] was “Active”, the Activity [9] was “Non-Toxic” and the inhibition [3] was 68.9%.
In the case of `N=C(NN)c1ccc2cc(/C=C/c3ccc(Cl)cc3)ccc2c1`, the inhibition [6] is reported as “Active”, the Activity [9] is reported as “Non-Toxic” and the inhibition [7] is reported as 20.8%.

From ChEMBL document CHEMBL4118142, “Novel amidrazone derivatives: Design, synthesis and activity evaluation” (Bioorg Med Chem, 2018)
